Results: the RNAGym collection of RNA variant scans (doi:10.1126/science.aae0568)
Variants at the floor of the assay were thinned out.

B1: tRNA (parent)
chain: GUUCCGUUGGCGUAAUGGUAACGCGUCUCCCUCCUAAGGAGAAGACUGCGGGUUCGAGUCCCGUACGGAACG

Variants of: B1
Assay: yeast fitness relative to wild type (ratio to wild type); higher = fitter; tRNA-Arg(CCU), competitive growth, 37 C, YPD
Method in brief: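 Amplicons of the tRNA-Arg(CCU) gene were sequenced, 100-nucleotide paired-end, from the start population and from each end population of a pooled yeast competition. The competition, in six parallel replicates, lasted 24 hours in YPD at 37°C. Fitness relative to wild type was calculated from changes in genotype frequencies. Genotypes had to have ≥ 100 starting reads, and estimates < 0.5 were set to 0.5.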
Work on G18A G56A yielded a yeast fitness of 0.705. G18A G56C showed a yeast fitness of 0.521. In the case of U19A A21U C24A U28C, the yeast fitness is reported as ≤ 0.5. With U19A A21G C27U C33U G56A the yeast fitness was ≤ 0.5. Work on U19A C27U A45C G63A yielded a yeast fitness of 0.729. In the case of G18C G52A C62G, the yeast fitness is reported as 0.55. With G18C C66A A69U the yeast fitness was ≤ 0.5. With U19A A20G C49U U59C C62G the yeast fitness was ≤ 0.5. With G18A G58C A65U the yeast fitness was ≤ 0.5. Variant U19A A37G A65G has a yeast fitness of 0.707. G18C C27G U28C U47C U59A A65G gave a yeast fitness of 0.61. Variant U19A C27G has a yeast fitness of 0.581. Work on U19A C27A yielded a yeast fitness of 0.775. For G18C G23A G25C U26C A37G A43C C55G G68A, the yeast fitness was ≤ 0.5. G18C A69C showed a yeast fitness of 0.642. In the case of G18C U28G C61U A65C, the yeast fitness is reported as ≤ 0.5. Work on G18C G68A yielded a yeast fitness of 0.619. G18A U32A showed a yeast fitness of 0.513. Work on G18C A43U yielded a yeast fitness of 0.674. With U19A C29A the yeast fitness was 0.712. With U19A C29G the yeast fitness was 0.685. With U19A A42G A65C A69C A70G the yeast fitness was ≤ 0.5. With G18C C22A A45C C46U A65C the yeast fitness was ≤ 0.5. With G18A U53A C66U the yeast fitness was ≤ 0.5. With G18C A37C C49G the yeast fitness was 0.663. For G18C C49G A65U, the yeast fitness was 0.66. With U19A A45U U54G the yeast fitness was 0.631. G18C G23A G25C A37G A43C C55G G68A gave a yeast fitness of 0.551. G18A G58A gave a yeast fitness of 0.765. For G18A G58C, the yeast fitness was 0.792. With G18C U28G the yeast fitness was 0.727. For G18C C30U A42G C55A, the yeast fitness was 0.533. In the case of U19A A37U C55G U64A, the yeast fitness is reported as ≤ 0.5. For U19A C27G A40G, the yeast fitness was ≤ 0.5. In the case of G18C C30G C62G, the yeast fitness is reported as ≤ 0.5. For G18C C29G C31G A57C, the yeast fitness was 0.549. G18C C27U C55G showed a yeast fitness of 0.67. In the case of G18C C22G C55A A70U, the yeast fitness is reported as ≤ 0.5. With G18C C31A the yeast fitness was 0.634. G18A U19A gave a yeast fitness of 0.594. Work on G18A U54A yielded a yeast fitness of 0.597. In the case of G18C U28C C30U A43G C55U, the yeast fitness is reported as ≤ 0.5. In the case of G18C A21G, the yeast fitness is reported as 0.643. In the case of G18C C24U A40U C55U U59A, the yeast fitness is reported as 0.501. Variant G18C G23C G39A C55A has a yeast fitness of 0.696. For G18C G41A A42C G50C A70G, the yeast fitness was ≤ 0.5. G18C A70U gave a yeast fitness of 0.737. In the case of G18C A70G, the yeast fitness is reported as 0.588. In the case of G18C C33A G39C G41C G44C, the yeast fitness is reported as ≤ 0.5. With U19A A43U A69U the yeast fitness was 0.85. For G18A G51C A65U, the yeast fitness was ≤ 0.5. G18C C27U A69C showed a yeast fitness of 0.502. With G18A U26G G48C A65G the yeast fitness was ≤ 0.5. In the case of G18C G51A, the yeast fitness is reported as 0.518. In the case of G18C C30U C31U G48A, the yeast fitness is reported as ≤ 0.5. U19A A43U A70U gave a yeast fitness of 0.825. For G18A U32A U53C, the yeast fitness was ≤ 0.5. For G18C C29U C49G, the yeast fitness was ≤ 0.5. G18C C33G A40G G58A U64A gave a yeast fitness of 0.59. With G18A U26G A40G U59G C62A the yeast fitness was ≤ 0.5. For G18C G23C U53A A69C, the yeast fitness was ≤ 0.5. With U19A A36G G50U U59A the yeast fitness was ≤ 0.5. For G18C A21C A69U, the yeast fitness was ≤ 0.5. Work on G18A U26G G50C G63C yielded a yeast fitness of 0.589. G18C A43C G52A showed a yeast fitness of 0.502. In the case of G18C G44A G67U, the yeast fitness is reported as ≤ 0.5. U19A A45C gave a yeast fitness of 0.726. For G18C A45C A65U, the yeast fitness was ≤ 0.5. U19A A40G C55G A65C gave a yeast fitness of 0.534. For G18C C31A A37G G58C, the yeast fitness was ≤ 0.5. With G18C G50U U53A the yeast fitness was ≤ 0.5. With U19A C27A G52C the yeast fitness was ≤ 0.5. For G18C C33G A40G C61U, the yeast fitness was ≤ 0.5. Variant G18C C31G A42G has a yeast fitness of 0.505. For G18C A42C U54A, the yeast fitness was ≤ 0.5. With U19A C22U G56A the yeast fitness was 0.547. For G18C C27G C46A G58A U59A, the yeast fitness was ≤ 0.5. With G18C A43C C62A the yeast fitness was ≤ 0.5. U19A C27U C66U gave a yeast fitness of 0.786. For U19A C24A U32C A36U C66G, the yeast fitness was ≤ 0.5. With G18C C30U C33U C49U the yeast fitness was 0.608. For G18C, the yeast fitness was 0.659. G18U showed a yeast fitness of 0.844. With G18C C27A U28A A42U the yeast fitness was ≤ 0.5. For G18A U19A C61G, the yeast fitness was ≤ 0.5. For G18C A36U A57U, the yeast fitness was ≤ 0.5. With G18C C22U C61U the yeast fitness was ≤ 0.5. With G18C C30G U32C U53A the yeast fitness was ≤ 0.5. In the case of G18U C33U C34U C66A A70C, the yeast fitness is reported as ≤ 0.5. With G18A U28C U47A the yeast fitness was ≤ 0.5. With G18C C24G A36C G38C U47C G58C the yeast fitness was ≤ 0.5. For G18C G48A, the yeast fitness was 0.571. G18C U59C showed a yeast fitness of 0.559. With G18C A20G C29A G67A the yeast fitness was ≤ 0.5. With G18C G41C G44C C55A the yeast fitness was ≤ 0.5. For U19A C24U G38A U54C A69C, the yeast fitness was ≤ 0.5. In the case of G18C U19G C27U A43U G67U, the yeast fitness is reported as ≤ 0.5. With G18C C22A A65G the yeast fitness was ≤ 0.5. For G18C G38U G51A, the yeast fitness was ≤ 0.5. With G18C A65C G68A the yeast fitness was ≤ 0.5. G18C U26A A45G C62G gave a yeast fitness of 0.556. Variant U19A A65G has a yeast fitness of 1.05. In the case of U19A A65C, the yeast fitness is reported as 1.01. Variant U19A C22U has a yeast fitness of 0.709. In the case of G18C A37U G48C C49A, the yeast fitness is reported as ≤ 0.5. In the case of G18A U32A G44A A65C, the yeast fitness is reported as ≤ 0.5. In the case of U19A A43U C55G, the yeast fitness is reported as 0.55. In the case of G18C C62A G68C, the yeast fitness is reported as ≤ 0.5. In the case of G18A U19C C22G C24A G39C A45C, the yeast fitness is reported as 0.619. With U19A C22U G63C the yeast fitness was ≤ 0.5. With U19A A20C C31G the yeast fitness was ≤ 0.5. Work on U19A A20U U35C yielded a yeast fitness of 0.82. With G18U U26A A69U the yeast fitness was ≤ 0.5. With G18A U19A G51C U64C the yeast fitness was ≤ 0.5. In the case of G18C G44A G68A, the yeast fitness is reported as ≤ 0.5. In the case of G18A U26C A40C U54A, the yeast fitness is reported as ≤ 0.5. Variant U19A A69U has a yeast fitness of 1.04. U19A A69C gave a yeast fitness of 1.08. Work on G18C A21G C27A C30U G38A yielded a yeast fitness of 0.547. In the case of G18C C22G A69C, the yeast fitness is reported as ≤ 0.5. G18C A40U A70G gave a yeast fitness of 0.632. With G18C C62A the yeast fitness was ≤ 0.5. With G18C C62U the yeast fitness was 0.611. In the case of G18C C29U A37G, the yeast fitness is reported as ≤ 0.5. In the case of G18C U26C G50C, the yeast fitness is reported as ≤ 0.5. With G18C U26C C29G C31G C33U C46A A69C the yeast fitness was ≤ 0.5. For G18C C29G A45G C66U A69C, the yeast fitness was ≤ 0.5. For G18A U53A C62G, the yeast fitness was ≤ 0.5. With U19A A40G C55G A70G the yeast fitness was ≤ 0.5. For U19A C22G C34U A42G A43G A70U, the yeast fitness was ≤ 0.5. In the case of G18C U26A C55G, the yeast fitness is reported as ≤ 0.5. In the case of U19A A45G A57C, the yeast fitness is reported as ≤ 0.5. With G18C C29U C46U A57G the yeast fitness was 0.636. For G18C A36U A70U, the yeast fitness was ≤ 0.5. With U19A A36G A42C C66A the yeast fitness was ≤ 0.5. G18C A21G A70C gave a yeast fitness of 0.572. Work on G18A G63A A69C yielded a yeast fitness of 0.827. With G18C A45C the yeast fitness was 0.695. With U19A C24U G38A U54C C66A the yeast fitness was 0.511. Work on G18C U19G A45C yielded a yeast fitness of 0.73. In the case of G18C C27U C62G G63A C66G A69G, the yeast fitness is reported as ≤ 0.5. U19A A42C gave a yeast fitness of 0.862. In the case of U19A A42U, the yeast fitness is reported as 0.949. In the case of U19A C22U U32C C46U, the yeast fitness is reported as ≤ 0.5. In the case of G18C U35A A45C, the yeast fitness is reported as 0.671. For U19A A37U G41C, the yeast fitness was ≤ 0.5. In the case of G18A U19A C27G G39C, the yeast fitness is reported as ≤ 0.5. Work on G18C C33A yielded a yeast fitness of 0.592. With U19A A65C C66G A70G the yeast fitness was ≤ 0.5. For G18A U53G, the yeast fitness was ≤ 0.5. In the case of U19A A21C C31G G41A A43C, the yeast fitness is reported as ≤ 0.5. In the case of U19A C27U G44C G48C, the yeast fitness is reported as ≤ 0.5. U19A C27U C29U showed a yeast fitness of 0.697. For U19A C29A U32A U54C C55G C60G, the yeast fitness was ≤ 0.5. For G18U A36C G67C, the yeast fitness was ≤ 0.5. Variant G18C C27U G38A G39C has a yeast fitness of 0.521. For G18C U35G G41C C66G, the yeast fitness was ≤ 0.5. For G18C C49G, the yeast fitness was 0.734. Variant G18C C49U has a yeast fitness of 0.607. In the case of G18A U26A C27U C49U G58A A65G, the yeast fitness is reported as ≤ 0.5. Variant U19A C24G C33G C34G A57G has a yeast fitness of 0.579. With U19A C27G C31U C62U the yeast fitness was ≤ 0.5. Variant G18U U26A has a yeast fitness of 0.623. For G18C C49A C61G, the yeast fitness was 0.694. G18C C31U A43U gave a yeast fitness of 0.588. In the case of U19A C24G C27U C30A G52C G56A, the yeast fitness is reported as ≤ 0.5. With U19A A37U C55G the yeast fitness was 0.593.
